Measured values taken from ChEMBL document CHEMBL1649579, “A novel tryptophanyl-tRNA synthetase gene confers high-level resistance to indolmycin” (2009).
In brackets after ≈: the same amount, converted by molar mass.

Assays:
Format in all cases: functional
[1] = system: Streptomyces coelicolor; experiment: Antimicrobial activity against Streptomyces coelicolor B725 harboring trpRS2 L9F mutant ORF after 48 hrs; conditions: B725, 48 h
Procedure, shortened: (§1)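 Agar MIC in S. coelicolor trpRS1-null strain B725. Each ORF is cloned into pIJ10257 under the constitutive ermE* promoter for equalized expression. Growth is on Difco nutrient agar with indolmycin at the indicated concentrations, 30C, 48 h. MIC is the concentration that inhibits growth.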

[2] = system: Streptomyces coelicolor; experiment: Ratio of MIC for Streptomyces coelicolor B725 harboring trpRS2 locus to MIC for Streptomyces coelicolor B725
Procedure, shortened: (§2)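 Fold increase is the indolmycin MIC of each construct-bearing B725 strain (ermE* promoter) divided by the MIC of the parent trpRS1-null B725. Both MICs come from Difco nutrient agar plates containing indolmycin, read for growth after 2 days at 30C.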

[3] = system: Streptomyces coelicolor; experiment: Ratio of MIC for Streptomyces coelicolor B725 harboring trpRS2 ORF to MIC for Streptomyces coelicolor B725; procedure, shortened: as §2
[4] = system: Streptomyces coelicolor; experiment: Antimicrobial activity against Streptomyces coelicolor B725 harboring trpRS2 Q13K mutant ORF after 48 hrs; conditions: B725, 48 h; procedure, shortened: as §1
[5] = system: Streptomyces coelicolor; experiment: Antimicrobial activity against Streptomyces coelicolor B725 harboring trpRS2 L9F/H48Q mutant ORF after 48 hrs; conditions: B725, 48 h; procedure, shortened: as §1
[6] = system: Streptomyces coelicolor; experiment: Ratio of MIC for Streptomyces coelicolor B725 harboring trpRS2 C(-17)A/H48Q locus to MIC for Streptomyces coelicolor B725; procedure, shortened: as §2
[7] = system: Streptomyces coelicolor; experiment: Antimicrobial activity against Streptomyces coelicolor B725 harboring trpRS2 L9F/Q13K mutant ORF after 48 hrs; conditions: B725, 48 h; procedure, shortened: as §1
[8] = system: Streptomyces coelicolor; experiment: Ratio of MIC for Streptomyces coelicolor B725 harboring trpRS2 G(-13)T/H48Q locus to MIC for Streptomyces coelicolor B725; procedure, shortened: as §2
[9] = system: Streptomyces coelicolor; experiment: Antimicrobial activity against Streptomyces coelicolor B725 harboring trpRS1 ORF after 48 hrs; conditions: B725, 48 h; procedure, shortened: as §1
[10] = system: Streptomyces coelicolor; experiment: Antimicrobial activity against Streptomyces coelicolor B725 harboring trpRS2 C(-17)A locus after 48 hrs; conditions: B725, 48 h
Procedure, shortened: (§3)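 Agar MIC in trpRS1-null S. coelicolor B725 carrying the trpRS2 locus (93 nt upstream to 96 nt downstream of the ORF, with or without point mutations) […]. Plates are Difco nutrient agar with indicated indolmycin levels, read for growth after 48 h at 30C.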

[11] = system: Streptomyces coelicolor; experiment: Antimicrobial activity against Streptomyces coelicolor B725 harboring trpRS2 G(-13)T locus after 48 hrs; conditions: B725, 48 h; procedure, shortened: as §3
[12] = system: Streptomyces coelicolor; experiment: Antimicrobial activity against wild-type Streptomyces coelicolor after 48 hrs
Procedure, shortened: (§4)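 Indolmycin MIC on Difco nutrient agar containing the indicated indolmycin concentrations. Spores are grown at 30C for 48 h. MIC is the lowest indolmycin concentration that prevents growth after 2 days.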

[13] = system: Streptomyces coelicolor; experiment: Ratio of MIC for Streptomyces coelicolor B725 harboring trpRS2 C(-17)A/L9F locus to MIC for Streptomyces coelicolor B725; procedure, shortened: as §2
[14] = system: Streptomyces coelicolor; experiment: Antimicrobial activity against trpRS1 deficient Streptomyces coelicolor B725 after 48 hrs; conditions: B725, 48 h; procedure, shortened: as §4
[15] = system: Streptomyces coelicolor; experiment: Ratio of MIC for Streptomyces coelicolor B725 harboring trpRS2 C(-17)A locus to MIC for Streptomyces coelicolor B725; procedure, shortened: as §2
[16] = system: Streptomyces coelicolor; experiment: Antimicrobial activity against Streptomyces coelicolor B725 harboring trpRS2 C(-17)A/H48Q locus after 48 hrs; conditions: B725, 48 h; procedure, shortened: as §3
[17] = system: Streptomyces coelicolor; experiment: Antimicrobial activity against Streptomyces coelicolor B725 harboring trpRS2 G(-13)T/L9F locus after 48 hrs; conditions: B725, 48 h; procedure, shortened: as §3
[18] = system: Streptomyces coelicolor; experiment: Antimicrobial activity against Streptomyces coelicolor B725 harboring trpRS2 locus after 48 hrs; conditions: B725, 48 h; procedure, shortened: as §3
[19] = system: Streptomyces coelicolor; experiment: Antimicrobial activity against Streptomyces coelicolor B725 harboring trpRS2 C(-17)A/L9F locus after 48 hrs; conditions: B725, 48 h; procedure, shortened: as §3
[20] = system: Streptomyces coelicolor; experiment: Antimicrobial activity against Streptomyces coelicolor B725 harboring trpRS2 ORF after 48 hrs; conditions: B725, 48 h; procedure, shortened: as §1
[21] = system: Streptomyces coelicolor; experiment: Antimicrobial activity against Streptomyces coelicolor B725 harboring trpRS2 H48Q mutant ORF after 48 hrs; conditions: B725, 48 h; procedure, shortened: as §1
[22] = system: Streptomyces coelicolor; experiment: Ratio of MIC for Streptomyces coelicolor B725 harboring trpRS2 H48Q mutant ORF to MIC for Streptomyces coelicolor B725; procedure, shortened: as §2
[23] = system: Streptomyces coelicolor; experiment: Ratio of MIC for Streptomyces coelicolor B725 harboring trpRS2 L9F mutant ORF to MIC for Streptomyces coelicolor B725; procedure, shortened: as §2
[24] = system: Streptomyces coelicolor; experiment: Ratio of MIC for Streptomyces coelicolor B725 harboring trpRS2 Q13K mutant ORF to MIC for Streptomyces coelicolor B725; procedure, shortened: as §2
[25] = system: Streptomyces coelicolor; experiment: Ratio of MIC for Streptomyces coelicolor B725 overexpressing tryptophanyl-tRNA synthetase gene to MIC for Streptomyces coelicolor B725; procedure, shortened: as §2
[26] = system: Streptomyces coelicolor; experiment: Ratio of MIC for Streptomyces coelicolor B725 harboring trpRS2 G(-13)T locus to MIC for Streptomyces coelicolor B725; procedure, shortened: as §2
[27] = system: Streptomyces griseus; experiment: Antimicrobial activity against Streptomyces griseus after 48 hrs; procedure, shortened: as §4
[28] = system: Streptomyces coelicolor; experiment: Antimicrobial activity against Streptomyces coelicolor B725 harboring trpRS2 H48N mutant ORF after 48 hrs; conditions: B725, 48 h; procedure, shortened: as §1
[29] = system: Streptomyces coelicolor; experiment: Ratio of MIC for Streptomyces coelicolor B725 harboring trpRS2 L9F/Q13K mutant ORF to MIC for Streptomyces coelicolor B725; procedure, shortened: as §2
[30] = system: Streptomyces coelicolor; experiment: Antimicrobial activity against Streptomyces coelicolor B725 harboring trpRS2 G(-13)T/H48Q locus after 48 hrs; conditions: B725, 48 h; procedure, shortened: as §3
[31] = system: Streptomyces avermitilis; experiment: Antimicrobial activity against Streptomyces avermitilis harboring trpRS1 homolog after 48 hrs; procedure, shortened: as §4
[32] = system: Streptomyces coelicolor; experiment: Ratio of MIC for Streptomyces coelicolor B725 harboring trpRS2 G(-13)T/L9F locus to MIC for Streptomyces coelicolor B725; procedure, shortened: as §2
[33] = system: Streptomyces coelicolor; experiment: Ratio of MIC for Streptomyces coelicolor B725 harboring trpRS2 H48N mutant ORF to MIC for Streptomyces coelicolor B725; procedure, shortened: as §2
[34] = system: Streptomyces coelicolor; experiment: Ratio of MIC for Streptomyces coelicolor B725 harboring trpRS2 L9F/H48Q mutant ORF to MIC for Streptomyces coelicolor B725; procedure, shortened: as §2

In the case of `CNC1=NC(=O)[C@H]([C@H](C)c2c[nH]c3ccccc23)O1` [INDOMYCIN], the MIC [1] is reported as 5 mg/L (≈ 19.4 µM), the “fold change (FC)” value [2] is reported as 1 and the “fold change (FC)” value [3] is reported as 1. The MIC [4] was 3 mg/L (≈ 11.7 µM), the MIC [5] was over 75 mg/L and the “fold change (FC)” value [6] was over 300. For the same compound, the MIC [7] was 8 mg/L (≈ 31.1 µM), the “fold change (FC)” value [8] was over 300 and the MIC [9] was 10 mg/L (≈ 38.9 µM). The MIC [10] was 2 mg/L (≈ 7.77 µM), the MIC [11] was 5 mg/L (≈ 19.4 µM) and the MIC [12] was over 150 mg/L. For the same compound, the “fold change (FC)” value [13] was 20, the MIC [14] was 0.25 mg/L (≈ 0.972 µM) and the “fold change (FC)” value [15] was 8. For the same compound, the MIC [16] was over 75 mg/L, the MIC [17] was 12 mg/L (≈ 46.6 µM) and the MIC [18] was 0.25 mg/L (≈ 0.972 µM). The MIC [19] was 5 mg/L (≈ 19.4 µM), the MIC [20] was 0.25 mg/L (≈ 0.972 µM) and the MIC [21] was over 75 mg/L. The “fold change (FC)” value [22] was over 300, the “fold change (FC)” value [23] was 20 and the “fold change (FC)” value [24] was 12. For the same compound, the “fold change (FC)” value [25] was 60, the “fold change (FC)” value [26] was 20 and the MIC [27] was 15 mg/L (≈ 58.3 µM). For the same compound, the MIC [28] was over 75 mg/L, the “fold change (FC)” value [29] was 32 and the MIC [30] was over 75 mg/L. For the same compound, the MIC [31] was 5 mg/L (≈ 19.4 µM), the “fold change (FC)” value [32] was 48 and the “fold change (FC)” value [33] was over 300. The “fold change (FC)” value [34] was over 300.
